Here are results for 79 variants from the RNAGym collection of RNA variant scans (doi:10.1126/science.aae0568).

B1: tRNA (parent)
chain: GUUCCGUUGGCGUAAUGGUAACGCGUCUCCCUCCUAAGGAGAAGACUGCGGGUUCGAGUCCCGUACGGAACG

Variants at the floor of the assay were thinned out. Bounds are passed on as bounds.

The series covers variants of B1. The experiment in a line: yeast fitness relative to wild type (ratio to wild type); higher = fitter; tRNA-Arg(CCU), competitive growth, 37 C, YPD. An outline of the steps: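 For this measurement, the tRNA-Arg(CCU) gene was varied by chemical synthesis at a 3% per-site mutation rate across 69 sites, and each variant was placed at the native genomic locus in Saccharomyces cerevisiae. The pooled strains went through a 24-hour competition in YPD at 37°C in six parallel replicates, with amplicons from start and end populations read by 100-nucleotide paired-end sequencing. Darwinian fitness relative to wild type followed from the change in each genotype's frequency. Genotypes needed ≥ 100 starting reads, and estimates < 0.5 were set to 0.5.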
With C66U A70G, the yeast fitness was found to be 0.973. The same measure for C66A A70U: 0.603; for C66U G68A: 0.871. For the variant A65G G68C, the yeast fitness stood at 0.859.

For A69G A70U, the yeast fitness came out at 0.99. With C66G G68C the figure was 0.634. The same measure for U64A G67A: 0.84; for G67A A70C: 0.901. For A65C A70G, the yeast fitness came out at 1.06.

In the case of A65C A70U, the yeast fitness is 1.06.

For the variant G67A G68A, the yeast fitness was 0.85. With G67U A70U the figure was 0.933. Consider U64C G67C, for which the yeast fitness turned out to be 0.938. For the variant U64C G67A, the yeast fitness was determined as 0.802.

As to U64G A65U, the yeast fitness was 0.648. As to A65G C66G A70G, the yeast fitness was ≤ 0.5.

Take A65C A69C: the yeast fitness turned out to be 0.727. With A65C A69U the figure was 0.921; with A65C A69G, 0.939; with U64A A65U, 0.718. With U64G A69G the figure was 0.789; with U64G A69C, 0.616; with U64A A65C G68A, 0.526. The same measure for C66U G67C: 0.934; for G68C A70C: 0.837. U64G G68A: the yeast fitness came out at 0.678. The same measure for A65G A70C: 0.889; for A65G C66G: 0.897; for G68U A69G: 0.998. With U64G A70C the figure was 0.755. With A65U G68U the figure was 0.99; with A65U G68C, 0.625. Regarding C66A A69U, the yeast fitness was found to be 0.693. With U64C A69C A70U the figure was 0.757.

Take A65U A69U: the yeast fitness turned out to be 0.967. With A65U A69C the figure was 0.845; with C66G A70U, 0.724. The same measure for U64C C66A: 0.832; for U64A A69G: 0.719. With U64A A70G the figure was 0.711; with U64A A70U, 0.884; with A69C A70C, 0.982. Regarding A69C A70G, the yeast fitness was determined as 1.02. As to A69C A70U, the yeast fitness stood at 1.05. The same measure for G67U A69C: 0.795. As to C66U A69U, the yeast fitness turned out to be 0.831. With C66U A69C the figure was 0.743; with A69U A70C, 1.04. As to G68A, the yeast fitness stood at 0.963. With G68U the figure was 1.02; with G68C, 0.968. Regarding A65C G67A, the yeast fitness worked out at 0.692. On to G67A A69G, for which the yeast fitness is 0.974. The same measure for U64G C66U: 0.669.

Regarding C66A G68C, the yeast fitness was determined as 0.678.

Turning to G68A A69U, the yeast fitness was determined as 0.791. The same measure for G68A A69G: 0.827. On to U64C G68U, for which the yeast fitness worked out at 1.01. With A65G G67A the figure was 1.03. Consider A65U G67A, for which the yeast fitness stood at 0.839. The same measure for C66A G67A: 0.557. On to G63U C66A A69U, for which the yeast fitness is ≤ 0.5.

For A70C, the yeast fitness was found to be 1.04. A70G: the yeast fitness turned out to be 0.999.

In the case of A70U, the yeast fitness is 1.02.

On to G67C A70U, for which the yeast fitness came to 0.904. With G68A A70U the figure was 1.21. With G68A A70C the figure was 0.861. With A65U A70C the figure was 0.823. Take U64C A65U: the yeast fitness was 0.928. The same measure for U64C A65G: 0.86; for A65C A69G A70U: 0.519; for C66G A69C: 0.782. With C66G A69U the figure was 0.746; with G68C A69G, 0.945. With G68C A69U the figure was 0.711; with G68C A69C, 0.786; with U64A A65G G67U, 0.709. As to G67C A69U, the yeast fitness amounted to 0.896.
